The subject of assay [1] is Staphylococcus aureus. Briefly: Minimum inhibitory concentration (MIC) to control the growth of Staphylococcus aureus strain PCM 2054. Type of assay: functional. In a few lines: (§1)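 Doubling dilutions of compound were made in a defined liquid peptide medium free of peptide-mimetic antagonists, final 0.065–512 μg/mL. The inoculum was an overnight 37 °C culture diluted to about 4 × 10^6 cfu/mL, incubated overnight at 37 °C. Non-turbid samples were subcultured (0.1 mL) onto solid peptide-medium agar and incubated overnight at 37 °C to assign MIC.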

For assay [2], the system named is Enterococcus faecalis. Description: Minimum inhibitory concentration (MIC) to control the growth of Streptococcus faecalis strain PCM 896. It counts as functional. Summed up:
as §1

For assay [3], the system named is Escherichia coli. Description: Concentration (IC50) to inhibit the growth of Escherichia coli. It counts as functional, organism-based. Summed up:
(§2)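 Broth dilution in a defined liquid peptide medium lacking antagonists of small peptide mimetics. Inocula were overnight cultures grown in this medium at 37 °C and diluted to about 4 × 10^6 cfu/mL. Compound was tested as a doubling dilution series, final 0.065–512 μg/mL, incubated overnight at 37 °C. Turbidity was read, and IC50 is the concentration reducing 24-h growth to 50% of control.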

The test system of assay [4] is Enterococcus faecalis. Briefly: Concentration (IC50) to inhibit the growth of Streptococcus faecalis. Type of assay: functional, organism-based. Summed up: as §2
Assay [5] concerns Escherichia coli. Briefly: Minimum inhibitory concentration (MIC) to control the growth of Escherichia coli strain PCM 2057. It counts as functional. In a few lines: as §1
Assay [6] relates to Klebsiella aerogenes. Description: Minimum inhibitory concentration (MIC) to control the growth of Klebsiella aerogenes strain PCM 2063. Type of assay: functional. Summed up:
as §1

The subject of assay [7] is Staphylococcus aureus. Description: Concentration (IC50) to inhibit the growth of Staphylococcus aureus. Type of assay: functional, organism-based. In a few lines:
as §2

For assay [8], the system named is Bacillus subtilis. Description: Concentration (IC50) to inhibit the growth of Bacillus subtilis. Type of assay: functional, organism-based. In a few lines: as §2
Assay [9] relates to Bacillus subtilis. Description: Minimum inhibitory concentration (MIC) to control the growth of Bacillus subtilis strain PCM 1949. It counts as functional. Summed up:
as §1

The subject of assay [10] is Serratia marcescens. Description: Minimum inhibitory concentration (MIC) to control the growth of Serratia marcescens strain PCM 549. It counts as functional. Summed up: as §1
For assay [11], the system named is Serratia marcescens. Briefly: Concentration (IC50) to inhibit the growth of Serratia marcescens. Type of assay: functional, organism-based. Summed up: as §2
Assay [12] has as its system Klebsiella aerogenes. Description: Concentration (IC50) to inhibit the growth of Klebsiella aerogenes. Type of assay: functional, organism-based. In a few lines: as §2

SMILES strings stand for the structures. Values after ≈ are worked out from the molar mass of the structure shown.

Nine molecules from ChEMBL document CHEMBL1123266, “Antibacterial activity of phosphono dipeptides related to alafosfalin” (J Med Chem, 1986) can be followed below.

The term MIC denotes the least concentration at which growth counts as inhibited. As usually defined, the IC50 is the concentration that gives 50% inhibition. A higher IC50 goes with a need for much substance.

For `CC(C)CC(N)C(=O)NC(C1CCCCC1)P(=O)(O)O` (stereo not drawn), the MIC with Staphylococcus aureus [1], in the assay with Enterococcus faecalis [2], in the assay with Escherichia coli [5], against Klebsiella aerogenes [6], in the assay on Bacillus subtilis [9] and with Serratia marcescens [10] was above 512 µg/mL each time. Also, the IC50 in the assay with Escherichia coli [3], with Enterococcus faecalis [4], in the assay with Staphylococcus aureus [7], in the assay with Bacillus subtilis [8], in the assay on Serratia marcescens [11] and in the assay on Klebsiella aerogenes [12] was above 512 µg/mL in each case.

For the molecule `CC(N)C(=O)NC(C12CC3CC(CC(C3)C1)C2)P(=O)(O)O` (stereo not drawn), the MIC against Staphylococcus aureus [1], against Enterococcus faecalis [2], against Escherichia coli [5], with Klebsiella aerogenes [6], with Bacillus subtilis [9] and in the assay on Serratia marcescens [10] was above 512 µg/mL in each case. The IC50 in the assay on Escherichia coli [3], in the assay with Enterococcus faecalis [4], with Staphylococcus aureus [7], with Bacillus subtilis [8], in the assay with Serratia marcescens [11] and in the assay with Klebsiella aerogenes [12] was above 512 µg/mL each time.

Take `CC(C)CC(N)C(=O)NC(CCC(=O)O)P(=O)(O)O` (stereo not drawn): the MIC against Staphylococcus aureus [1] is above 512 µg/mL; against Enterococcus faecalis [2] it was above 512 µg/mL; in the assay on Escherichia coli [5], 128 µg/mL (≈ 432 µM); against Klebsiella aerogenes [6], 128 µg/mL (≈ 432 µM); in the assay with Bacillus subtilis [9], 128 µg/mL (≈ 432 µM); against Serratia marcescens [10] it was above 512 µg/mL. Also, the IC50 with Escherichia coli [3] stood at 18 µg/mL (≈ 60.8 µM); in the assay with Enterococcus faecalis [4] it was 32 µg/mL (≈ 108 µM); with Staphylococcus aureus [7], 128 µg/mL (≈ 432 µM); in the assay on Bacillus subtilis [8], 14 µg/mL (≈ 47.3 µM); in the assay on Serratia marcescens [11] it was 16 µg/mL (≈ 54 µM); in the assay on Klebsiella aerogenes [12] it was 22 µg/mL (≈ 74.3 µM).

For the molecule `CC(N)C(=O)NC(C(C)C)P(=O)(O)O` (stereo not drawn), the MIC with Staphylococcus aureus [1], with Enterococcus faecalis [2], with Escherichia coli [5], in the assay with Klebsiella aerogenes [6], in the assay on Bacillus subtilis [9] and in the assay with Serratia marcescens [10] was above 512 µg/mL each time. The IC50 in the assay with Escherichia coli [3] is above 512 µg/mL; in the assay with Enterococcus faecalis [4] it was 0.09 µg/mL (≈ 0.401 µM); in the assay with Staphylococcus aureus [7], 6.8 µg/mL (≈ 30.3 µM); in the assay on Bacillus subtilis [8], above 512 µg/mL; in the assay with Serratia marcescens [11] it was above 512 µg/mL; in the assay with Klebsiella aerogenes [12], above 512 µg/mL.

Regarding `CC(C)CC(N)C(=O)NC(C(C)(C)C)P(=O)(O)O` (stereo not drawn), the MIC against Staphylococcus aureus [1], with Enterococcus faecalis [2], with Escherichia coli [5], against Klebsiella aerogenes [6], with Bacillus subtilis [9] and in the assay with Serratia marcescens [10] was above 512 µg/mL throughout. For the same molecule, the concentration for half-maximal inhibition (IC50) in the assay on Escherichia coli [3], in the assay with Enterococcus faecalis [4], in the assay on Staphylococcus aureus [7], in the assay with Bacillus subtilis [8], with Serratia marcescens [11] and in the assay on Klebsiella aerogenes [12] was above 512 µg/mL in each case.

As to `CC(C)CC(N)C(=O)NC(C12CC3CC(CC(C3)C1)C2)P(=O)(O)O` (stereo not drawn), the MIC with Staphylococcus aureus [1], against Enterococcus faecalis [2], against Escherichia coli [5], against Klebsiella aerogenes [6], in the assay with Bacillus subtilis [9] and in the assay with Serratia marcescens [10] was above 512 µg/mL each time. The IC50 with Escherichia coli [3], in the assay with Enterococcus faecalis [4], in the assay on Staphylococcus aureus [7], in the assay on Bacillus subtilis [8], in the assay on Serratia marcescens [11] and with Klebsiella aerogenes [12] was above 512 µg/mL in each case.

As to `CC(=O)OCC(NC(=O)C(N)CC(C)C)P(=O)(O)O` (stereo not drawn), the MIC in the assay on Staphylococcus aureus [1], with Enterococcus faecalis [2], with Escherichia coli [5], against Klebsiella aerogenes [6], in the assay on Bacillus subtilis [9] and against Serratia marcescens [10] was above 512 µg/mL each time. The IC50 in the assay with Escherichia coli [3] was above 512 µg/mL; with Enterococcus faecalis [4], 0.065 µg/mL (≈ 0.219 µM); in the assay with Staphylococcus aureus [7], above 512 µg/mL; in the assay with Bacillus subtilis [8], 1.4 µg/mL (≈ 4.73 µM); with Serratia marcescens [11], above 512 µg/mL; in the assay on Klebsiella aerogenes [12], above 512 µg/mL.

Regarding `CC(N)C(=O)NC(CCC(=O)O)P(=O)(O)O` (stereo not drawn), the MIC is 256 µg/mL (≈ 1010 µM) with Staphylococcus aureus [1]; above 512 µg/mL with Enterococcus faecalis [2]; 64 µg/mL (≈ 252 µM) in the assay on Escherichia coli [5]; 128 µg/mL (≈ 504 µM) against Klebsiella aerogenes [6]; 16 µg/mL (≈ 62.9 µM) in the assay with Bacillus subtilis [9]; above 512 µg/mL in the assay with Serratia marcescens [10]. The IC50 in the assay with Escherichia coli [3] turned out to be 5.6 µg/mL (≈ 22 µM); in the assay with Enterococcus faecalis [4] it was 32 µg/mL (≈ 126 µM); in the assay with Staphylococcus aureus [7], 1.8 µg/mL (≈ 7.08 µM); with Bacillus subtilis [8], 14 µg/mL (≈ 55.1 µM); with Serratia marcescens [11] it was 0.065 µg/mL (≈ 0.256 µM); with Klebsiella aerogenes [12], 4.8 µg/mL (≈ 18.9 µM).

For the molecule `CC(N)C(=O)N1CCCC1P(=O)(O)O` (stereo not drawn), the MIC in the assay with Staphylococcus aureus [1], with Enterococcus faecalis [2], against Escherichia coli [5], with Klebsiella aerogenes [6], against Bacillus subtilis [9] and against Serratia marcescens [10] was above 512 µg/mL each time. Also, the IC50 with Escherichia coli [3], in the assay with Enterococcus faecalis [4], with Staphylococcus aureus [7], with Bacillus subtilis [8], in the assay with Serratia marcescens [11] and in the assay on Klebsiella aerogenes [12] was above 512 µg/mL each time.
